CHRM5 agonist = human M5 muscarinic receptor agonists, primary screen, CHO-K1 cells, Fluo-8 calcium fluorescence; CHO-K1 hM5 cells; 0% DMSO wells, 100% maximal acetylcholine response; activation, % at 3 µM; 360,000 tested, 0.19% active; Muscarinic acetylcholine receptor M5 (Homo sapiens), P08912;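 active = activation above the run's mean over test compounds plus 3 SD, cut at about 23% in these data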;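 note: signal is peak over basal fluorescence ratio across the kinetic read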
Target sequence (P08912 whole entry, looked up): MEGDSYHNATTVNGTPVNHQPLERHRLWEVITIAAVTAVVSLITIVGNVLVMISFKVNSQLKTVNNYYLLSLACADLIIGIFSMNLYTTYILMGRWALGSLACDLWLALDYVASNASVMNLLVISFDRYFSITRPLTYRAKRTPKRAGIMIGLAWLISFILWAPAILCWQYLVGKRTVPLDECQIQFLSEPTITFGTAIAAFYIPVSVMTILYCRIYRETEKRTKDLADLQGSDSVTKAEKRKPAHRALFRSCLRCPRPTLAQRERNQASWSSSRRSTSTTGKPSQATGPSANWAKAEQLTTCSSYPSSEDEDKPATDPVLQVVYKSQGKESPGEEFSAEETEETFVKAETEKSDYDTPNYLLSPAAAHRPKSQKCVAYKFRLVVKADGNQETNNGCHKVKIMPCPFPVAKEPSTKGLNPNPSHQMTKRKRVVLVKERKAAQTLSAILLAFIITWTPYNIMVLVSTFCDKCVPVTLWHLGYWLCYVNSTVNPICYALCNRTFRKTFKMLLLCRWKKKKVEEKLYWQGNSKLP
CHRM5 antagonist = human M5 muscarinic receptor antagonists, primary screen, CHO cells, Fluo-8 calcium fluorescence; Muscarinic acetylcholine receptor M5 (Homo sapiens), P08912; CHO-hM5 cells, ACh EC80; inhibition, % at 3 µM; 360,000 tested, 0.59% active; AID 624040, 2012;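 active = inhibition above a per-plate cutoff, the mean of that plate's test compounds plus 3 SD, cut at about 27% in these data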;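 note: 0% = acetylcholine EC80 with DMSO and 100% = DMSO without agonist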
CHRM5 PAM = human M5 muscarinic receptor positive allosteric modulators, primary screen, CHO-K1 cells, Fluo-8 calcium fluorescence; activation, % at 3 µM; Muscarinic acetylcholine receptor M5 (Homo sapiens), P08912; 360,000 tested, 0.3% active; AID 624038, 2012; CHO-K1 hM5, ACh EC20 PAM; 0% = ACh EC20, 100% = ACh EC100;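 active = activation above the run cutoff, the mean activation of all test compounds plus 3 SD, cut at about 18% in these data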
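Assay system – human M5 receptor in CHO-K1 cells · Read-out – % activation, ACh-normalized · Technique – Fluo-8 calcium fluorescence · Dosing – single-point, 3 µM nominal · Incubation – Fluo-8 loading 80 min at 37 °C plus 30 min room temperature · Repeats – singlicate, one well per test compound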
M4 PAM = human M4 muscarinic receptor positive allosteric modulators, primary screen, CHO-K1 cells, Fluo-8 calcium fluorescence | Muscarinic acetylcholine receptor M4 (Homo sapiens), P08173 | CHO-K1 hM4/Gqi5, ACh EC20; 0% = ACh EC20, 100% = maximal ACh | activation, % at 3 µM | 360,000 tested, 0.4% active | AID 624126, 2012;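 active = activation above its plate's cutoff, the mean activation of sample wells plus 3 SD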
M4 ag = human M4 muscarinic receptor agonists, primary screen, CHO-K1 cells, Fluo-8 calcium fluorescence; Muscarinic acetylcholine receptor M4 (Homo sapiens), P08173; CHO-K1 hM4/Gqi5; vehicle 0%, full acetylcholine response 100%; activation, % at 3 µM; 360,000 tested, 0.14% active; AID 624127, 2012;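 active = activation above the run mean over all test wells plus 3 SD, cut at about 32% in these data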;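 note: peak over basal fluorescence ratio per well then scaled between controls; 0% = DMSO wells and 100% = acetylcholine at EC100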
CHRM4 antagonist = human M4 muscarinic receptor antagonists, primary screen, CHO cells, Fluo-8 calcium fluorescence. Muscarinic acetylcholine receptor M4 (Homo sapiens), P08173. CHO-hM4 cells, ACh EC80. inhibition, % at 3 µM. 360,000 tested, 0.73% active;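 active = inhibition above its plate's cutoff, the mean inhibition of sample wells plus 3 SD, cut at about 27% in these data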;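 note: 0% = acetylcholine EC80 with DMSO and 100% = DMSO without agonist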
Active calls of the source: *. An excerpt weighted towards active compounds, which were near 1.8% of everything screened.

SMILES	CHRM5 agonist	CHRM5 antagonist	CHRM5 PAM	M4 PAM	M4 ag	CHRM4 antagonist
O=C1Nc2ccc(Br)cc2C1(O)c1ccccc1 (centres undefined)	0	-3	-1	0	6	-17
COc1ccccc1C(CNC(=O)c1cccc(S(=O)(=O)Nc2ccc(F)cc2)c1)N1CCCC1 (centres undefined)	-12	47*	-46	-16	3	36*
O=C(NCCOc1ccccc1)c1cc(C(=O)NCCOc2ccccc2)cc([N+](=O)[O-])c1	9	27*	-21	-28	27	15
CCOc1ccc(NC(=O)c2cc3c(=O)n(C)c4ccccc4c3n2C)cc1	4	-2	0	3	1	-1
CC(C)c1ccc(CN2CCC(C)(Oc3ccc(Cl)cc3)C2)cc1 (centres undefined)	-2	-4	-3	0	0	-3
Cc1ccc(Nc2nc(-c3sc(N)nc3C)cs2)cc1	7	-15	20*	-8	-1	3
NS(=O)(=O)c1cccc(NC(=O)CCN2C(=O)C3CCCCC3C2=O)c1 (centres undefined)	0	9	-5	5	1	11
C=CCC(NC(=O)N(C)C)(C(=O)OC)C(C)O (centres undefined)	1	-1	4	10	1	-9
COc1ccc(CCC(C)N2CCC(CO)(Cc3ccccc3)CC2)cc1 (centres undefined)	-19	3	-5	-10	4	33*
Cc1c(C(=O)NCc2ccc([N+](=O)[O-])cc2)sc(=O)n1Cc1ccc2c(c1)OCO2	25*	8	-13	-10	21	5
O=C(c1ccccc1)N1N=C(c2ccc(F)cc2)CC1(O)C(F)(F)F (centres undefined)	-5	2	-1	-1	-1	1
Oc1c(Cl)cc(Cl)cc1CNc1nc2ccccc2[nH]1	0	37*	-20	-11	10	18
CC1CCN(C(=O)COC(=O)c2ccc3ccccc3n2)CC1	1	-4	-5	-2	0	4
Cc1ccccc1CSc1nnc(-c2ccncc2)o1	-2	2	-4	-1	1	1
Cc1c(O)c(S(=O)(=O)c2ccccc2)c(=O)n(-c2ccccc2)c1-c1ccccc1	-3	4	0	10	1	27*

Bioassay records deposited in PubChem BioAssay by The Scripps Research Institute Molecular Screening Center.
